From PubChem
An excerpt weighted towards active compounds, which were near 2.7% of everything screened.
PREPL inh = inhibits the human prolyl oligopeptidase-like enzyme | inhibition, % at 5.96 µM | AID 2751 | recombinant PREPL, fluorescence polarization activity-based probe | Q4J6C6 | actives 0.68% (n = 320,000); in the data active means inhibition above about 43%;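 further: 0% = enzyme with DMSO and 100% = wells lacking enzyme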
MC4R ag barr = human MC4R agonism via beta-arrestin; P32245; U2OS MC4R beta-arrestin complementation, luminescence; percent of melanotan II response, DMSO zero; activation, % at 8.9 µM; actives 0.98% (n = 360,000); AID 540308;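 active means activation above a per-plate cutoff, the mean activation of sample wells on that plate plus 3 SD, cut at about 8% in these data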
Target sequence (P32245 whole entry, looked up): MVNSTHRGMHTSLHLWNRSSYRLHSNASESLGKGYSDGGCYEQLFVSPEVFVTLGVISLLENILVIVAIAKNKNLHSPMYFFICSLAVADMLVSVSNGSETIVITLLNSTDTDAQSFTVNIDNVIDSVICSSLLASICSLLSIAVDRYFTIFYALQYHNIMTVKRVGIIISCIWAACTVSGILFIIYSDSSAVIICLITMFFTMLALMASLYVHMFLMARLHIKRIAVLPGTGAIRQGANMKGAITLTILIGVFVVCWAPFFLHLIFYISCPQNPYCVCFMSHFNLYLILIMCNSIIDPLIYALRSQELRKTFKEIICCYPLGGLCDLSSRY
MC4R antag cAMP = blocks human MC4R cAMP signaling | actives 0.48% (n = 360,000) | AID 540295 | P32245 | MC4R-expressing cells, MTII-stimulated cAMP, LANCE TR-FRET | inhibition, % at 6.5 µM;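 active means inhibition above its plate's cutoff, the mean of tested wells on that plate plus 3 SD, cut at about 29% in these data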;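 further: 0% = Melanotan II alone and 100% = Melanotan II plus saturating MCL0020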
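Material: human MC4R-expressing U2OS cells. Probe or stimulus: Melanotan II challenge. Dosing: 6.5 µM single dose. Times: 30-min compound, 1-h challenge, 1-h detection, room temperature. Technique: TR-FRET with Eu-cAMP and labeled anti-cAMP, 671 nm. Replication: singlicate.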
NTR1 agonist = agonists of human neurotensin receptor NTR1. NTR1-U2OS beta-arrestin-GFP spot imaging, agonist mode. activation, % at 20 µM. actives 0.17% (n = 330,000);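 active means activation at or above 40% of the spot to cytoplasm intensity ratio, with at least 20 cells analyzed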;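 further: 0% = DMSO without peptide and 100% = 100 nM NTR1 peptide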
Lipid droplet = hepatic lipid droplet formation modulation; AML12 mouse hepatocytes, oleate lipid droplets, BODIPY imaging; inhibition, % at 6.5 µM; actives 0.4% (n = 240,000);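 active means lipid droplet intensity inhibited by at least 50%, with more than 500 cells counted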
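Test system: AML12 mouse liver cells; schedule: overnight exposure; technique: high-content imaging of BODIPY-stained droplets and DAPI nuclei; read-out: % inhibition of corrected integrated BODIPY droplet signal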
HTR2A ag = activates the mouse 5-HT2A serotonin receptor | P35363 | CHO-K1 mHTR2A beta-arrestin complementation, luminescence; percent of 30 µM serotonin response | activation, % at 7.6 µM | actives 0.66% (n = 360,000);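 active means activation above a run cutoff, the mean activation of all tested compounds plus 3 SD, cut at about 14% in these data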;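 further: 0% = plate median of compound wells and 100% = 30 µM serotonin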
U2OS cAMP counter = U2OS forskolin cAMP inhibition counter-screen | AID 602193 | shares compounds with MC4R antag cAMP | inhibition, % at 6.5 µM | parental U2OS, LANCE TR-FRET | actives 26% (n = 1,600);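 active means mean inhibition over triplicates above the low-control well mean plus 3 SD, set per campaign, cut at about 13% in these data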;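 further: signal is single emission at 671 nm which falls as cellular cAMP rises; 0% = forskolin-stimulated wells and 100% = buffer without forskolin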
MC4R antag conf = human MC4R cAMP antagonism confirmation | actives 27% (n = 1,600) | inhibition, % at 6.5 µM | shares compounds with MC4R antag cAMP | AID 602195 | MC4R-expressing cells, MTII-stimulated cAMP, TR-FRET; in the data active means inhibition above about 29%;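 further: 0% = agonist stimulated wells alone and 100% = agonist stimulated wells plus saturating reference antagonist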
MC4R barr conf = human MC4R beta-arrestin agonism confirmation | shares compounds with MC4R ag barr | U2OS MC4R beta-arrestin recruitment, luminescence; scaled DMSO 0%, Melanotan II 100% | activation, % at 8.9 µM | actives 31% (n = 2,400) | AID 602192;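 active means mean activation across replicates above the hit cutoff set in the earlier primary screen, cut at about 8% in these data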
MOR-DOR barr ag = OPRM1-OPRD1 heterodimer agonism counter-screen. shares compounds with MC4R ag barr. U2OS PathHunter beta-arrestin, beta-gal luminescence; percent of deltorphin B response, DMSO zero. activation, % at 9.2 µM. actives 5.8% (n = 2,400). AID 602194;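 active means mean activation across replicates exceeds the hit threshold derived in the earlier primary screen, cut at about 18% in these data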;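 further: 100% = deltorphin B at 0.9 µM final and 0% = DMSO alone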
MOR ag counter = counter-screen for mouse HTR2A agonists: human mu opioid receptor agonists. actives 5.3% (n = 2,300). U2OS OPRM1 beta-arrestin PathHunter, luminescence; DMSO 0%, DAMGO 9.3 µM 100%. shares compounds with HTR2A ag. activation, % at 9.3 µM;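 active means mean activation above the mean of DMSO-only wells plus 3 SD, cut at about 0.5% in these data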
Target sequence (P35372 whole entry, looked up): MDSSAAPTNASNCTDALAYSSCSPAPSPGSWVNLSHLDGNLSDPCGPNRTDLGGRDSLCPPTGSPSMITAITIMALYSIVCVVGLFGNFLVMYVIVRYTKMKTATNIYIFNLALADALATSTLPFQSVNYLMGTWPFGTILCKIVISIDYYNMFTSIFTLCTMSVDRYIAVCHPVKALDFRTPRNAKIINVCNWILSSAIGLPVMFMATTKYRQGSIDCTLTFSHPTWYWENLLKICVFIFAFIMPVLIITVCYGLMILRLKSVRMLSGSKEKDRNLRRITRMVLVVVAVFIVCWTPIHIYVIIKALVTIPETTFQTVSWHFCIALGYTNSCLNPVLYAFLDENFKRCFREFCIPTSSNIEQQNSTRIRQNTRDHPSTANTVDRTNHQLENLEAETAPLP
HTR2A ag conf = mouse HTR2A agonism confirmed; shares compounds with HTR2A ag; CHO-K1 PathHunter beta-arrestin recruitment, luminescence; DMSO 0%, 30 µM serotonin 100%; actives 19% (n = 2,300); AID 624381; activation, % at 7.6 µM;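 active means mean activation across triplicates above the hit threshold derived in the original primary screen, cut at about 15% in these data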
Numbers without * were called inactive; . = no result shown.

SMILES | PREPL inh | MC4R ag barr | MC4R antag cAMP | NTR1 agonist | Lipid droplet | HTR2A ag | others
CC(C)C(O)(C(=O)OCC1=CCN2CCC(O)C12)C(C)O (stereo not drawn) | . | 0 | 7 | . | . | -2
O=C1NCN(c2ccccc2)C12CCN(C(c1cc3ccccc3o1)c1nnnn1C1CCCCC1)CC2 (stereo not drawn) | . | . | . | . | . | 5
N[C@@H](Cc1c[nH]c2ccccc12)c1nnc(SCc2ccc(Cl)cc2)o1 | 19 | 10* | -3 | 0 | . | 8 | MC4R barr conf=4;MOR-DOR barr ag=6
Cc1cccc(C)c1-n1nnnc1C(c1cccs1)N1CCC2(CC1)C(=O)NCN2c1ccccc1 (stereo not drawn) | . | . | . | . | . | 2
O=C1NCN(c2ccccc2)C12CCN(C(c1ccccc1OC(F)(F)F)c1nnnn1C1CCCC1)CC2 (stereo not drawn) | . | . | . | . | . | 12
c1ccc(CCNCc2cccnc2)cc1 | -2 | -1 | 8 | -1 | -2 | 5
CC12CCC3C(CC=C4CC(O)CCC43C)C1C/C(=C\c1ccccc1F)C2=O (stereo not drawn) | -2 | 27* | 7 | 28 | 6 | 2 | MC4R barr conf=25*;MOR-DOR barr ag=4
Cc1ncc(CN2CCCC(C(=O)c3ccc(C(C)(C)C)cc3)C2)s1 (stereo not drawn) | -5 | -2 | 25 | 3 | 8 | -1
Cc1nn(C)cc1/C=C1/CC2C3CC=C4CC(O)CCC4(C)C3CCC2(C)C1=O (stereo not drawn) | -7 | 1 | 2 | 4 | . | 2
COc1cc2c(c(OC)c1OC)-c1ccc(SC)c(=O)cc1C(NC(C)=O)CC2 (stereo not drawn) | . | -1 | -24 | . | . | -2
Cc1[nH]c2ccccc2c1CN1CCCCC1 | . | 1 | 1 | . | . | 3
CN1C2CNC(=O)CC1C1CCC2C1 (stereo not drawn) | . | 0 | 4 | . | . | 9
Nc1cccc(SC2CC(=O)N(c3ccc(Cl)cc3C(=O)c3ccccc3)C2=O)c1 (stereo not drawn) | . | 9.7* | -5 | . | . | 4 | MC4R barr conf=4;MOR-DOR barr ag=9
C[C@]12C[C@H](O)[C@@H](O)C[C@@H]1CC[C@@H]1[C@@H]2CC[C@]2(C)C(=O)CC[C@@H]12 | . | 1 | -4 | . | . | 2
O=C(/C=C/c1ccc2c(c1)OCO2)c1c(O)n(CCc2ccccc2)c(=O)[nH]c1=O | 3 | 2 | 4 | -1 | 5 | 5
C[C@]12CC[C@@H](O)CC1=CCC1C2CC[C@@]2(C)C1CC[C@@H]2O (stereo partly drawn) | . | -1 | 11 | . | . | -7
CC1C(=O)OC2CCN3CC4OC4(COC(=O)C(C)(O)C1(C)O)C23 (stereo not drawn) | . | -1 | 5 | . | . | -4
C=C1C(C)C2C(Cc3ccccc3)NC(=O)C23OC(=O)/C=C/C(O)CCCC(C)C/C=C/C3C1O (stereo not drawn) | . | 0 | 36* | . | . | 8 | U2OS cAMP counter=1;MC4R antag conf=-2
C[C@H]1COc2cc(N3CCN(C)CC3)ccc2S(=O)(=O)N1 | . | . | . | . | . | -1
O=C(NCc1cccnc1)C(Cl)(Cl)Cl | 1 | -1 | 7 | -1 | -24 | 24* | MOR ag counter=-1;HTR2A ag conf=-4
O=[N+]([O-])c1ccc2nc(N3CCNCC3)ccc2c1 | 19 | . | . | -1 | . | .
CCC1(NS(=O)(=O)c2ccc(N)cc2)C(=O)N(C)C(=O)N(C)C1=O | . | -1 | 1 | . | . | 6
Clc1ccc(N2CCNCC2)nn1 | 6 | 1 | 6 | 1 | 19 | 15* | MOR ag counter=-1;HTR2A ag conf=0
CC12CC[C@H]3[C@@H](CCC4(O)C[C@H](O)CCC34/C=N/NC(=O)c3ccccc3O)C1(O)CCC2C1=CC(=O)OC1 (stereo partly drawn) | 0 | 6 | 29* | 0 | -5 | -3 | U2OS cAMP counter=-5;MC4R antag conf=-4
O=C(NN=Cc1ccc(N(CCCl)CCCl)cc1)C(=O)c1c[nH]c2ccccc12 | . | 1 | 31* | . | . | -1 | U2OS cAMP counter=2;MC4R antag conf=27
SMILES | PREPL inh | MC4R ag barr | MC4R antag cAMP | NTR1 agonist | Lipid droplet | HTR2A ag | others
O=C1NC(=O)N(c2ccccc2)C(=O)/C1=C/c1ccc(Sc2ccccc2)o1 | -6 | -2 | 29* | . | -3 | -4 | U2OS cAMP counter=18*;MC4R antag conf=6
O=C(/C=C/c1ccccc1)c1c(O)n(CCc2ccccc2)c(=O)[nH]c1=O | -1 | -1 | 7 | 0 | 9 | 15* | MOR ag counter=-1;HTR2A ag conf=1
CN1CCN(CC(=O)Nc2ccc(Cl)cc2C(=O)c2ccccc2)CC1 | 20 | 1 | 2 | 1 | -4 | 1
CCOc1cc(CNCCc2c[nH]c3ccccc23)cc(Cl)c1OCC | -65 | 15* | 5 | 8 | 2 | 10 | MC4R barr conf=17*;MOR-DOR barr ag=8
NC(N)=N/N=C/c1cn(-c2ccccc2)nc1-c1cccs1 | 24 | 12* | -4 | 3 | 6 | -8 | MC4R barr conf=19*;MOR-DOR barr ag=24*
CN1C[C@H](CO)C=C2c3cccc4[nH]cc(c34)C[C@H]21 | 42 | -1 | -16 | 1 | 2 | 30* | MOR ag counter=0;HTR2A ag conf=94*
CCC(C)C(NC(=O)CCCNC(=O)CCC(=O)OC1O[C@H]2OC3(C)CC[C@H]4[C@H](C)CCC(C1C)C24OO3)C(=O)O (stereo partly drawn) | 0 | -3 | 9 | 0 | -74 | 21* | MOR ag counter=0.6*;HTR2A ag conf=-4
O=C1NC(=O)N(c2cccc(Cl)c2)C(=O)/C1=C\c1ccc(Sc2nc3ccccc3[nH]2)o1 | -39 | -2 | 24 | 0 | 2 | 8
COC(=O)C1=C(c2ccc(F)cc2F)C[C@@H]2CC[C@H]1N2C(=O)NC1Cc2ccccc2C1 | 0 | -1 | 2 | 0 | . | -7
